How the values were obtained:
Assay type in all cases: cell-based
[1] = molecular target: T1, 11-beta-hydroxysteroid dehydrogenase type 2 (Homo sapiens) (UniProt P80365); assay: Inhibition of human 11beta-HSD2 expressed in HEK293 cells assessed as conversion of [3H]cortisone into [3H]cortisol at 1 uM by scintillation proximity assay
T1 sequence (whole entry): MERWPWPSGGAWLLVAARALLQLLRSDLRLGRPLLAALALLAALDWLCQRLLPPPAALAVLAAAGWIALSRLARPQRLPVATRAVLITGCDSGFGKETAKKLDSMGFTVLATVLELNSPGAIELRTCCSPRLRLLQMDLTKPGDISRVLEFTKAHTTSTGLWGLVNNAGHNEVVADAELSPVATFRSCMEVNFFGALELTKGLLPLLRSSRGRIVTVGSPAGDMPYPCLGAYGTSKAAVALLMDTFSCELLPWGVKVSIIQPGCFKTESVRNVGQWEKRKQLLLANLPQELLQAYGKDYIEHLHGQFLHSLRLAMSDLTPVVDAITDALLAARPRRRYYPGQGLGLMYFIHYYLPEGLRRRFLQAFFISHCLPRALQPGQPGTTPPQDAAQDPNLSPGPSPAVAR

[2] = molecular target: 11-beta-hydroxysteroid dehydrogenase 1 (Mus musculus) (UniProt P50172); assay: Inhibition of mouse 11beta-HSD1 expressed in HEK293 cells assessed as conversion of [3H]cortisone into [3H]cortisol at 1 uM by scintillation proximity assay
[3] = molecular target: T2, 11-beta-hydroxysteroid dehydrogenase type 2 (Mus musculus) (UniProt P51661); assay: Inhibition of mouse 11beta-HSD2 expressed in HEK293 cells assessed as conversion of [3H]cortisone into [3H]cortisol at 1 uM by scintillation proximity assay
T2 sequence (whole entry): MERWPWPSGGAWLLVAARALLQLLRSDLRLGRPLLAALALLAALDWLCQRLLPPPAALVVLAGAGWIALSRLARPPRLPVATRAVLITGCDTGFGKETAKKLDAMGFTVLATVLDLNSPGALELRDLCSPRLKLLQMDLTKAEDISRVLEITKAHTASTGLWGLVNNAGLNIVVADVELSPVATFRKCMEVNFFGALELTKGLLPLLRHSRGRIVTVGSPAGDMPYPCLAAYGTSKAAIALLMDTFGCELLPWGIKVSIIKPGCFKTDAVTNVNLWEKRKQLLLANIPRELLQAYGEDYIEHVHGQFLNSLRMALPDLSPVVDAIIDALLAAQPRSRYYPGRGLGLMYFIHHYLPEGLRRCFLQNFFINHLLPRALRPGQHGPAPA

[4] = molecular target: T3, 11-beta-hydroxysteroid dehydrogenase 1 (Homo sapiens, UniProt P28845); assay: Inhibition of human 11beta-HSD1 expressed in HEK293 cells assessed as conversion of [3H]cortisone into [3H]cortisol at 1 uM by scintillation proximity assay
Target sequence in this assay (P28845 whole entry, looked up): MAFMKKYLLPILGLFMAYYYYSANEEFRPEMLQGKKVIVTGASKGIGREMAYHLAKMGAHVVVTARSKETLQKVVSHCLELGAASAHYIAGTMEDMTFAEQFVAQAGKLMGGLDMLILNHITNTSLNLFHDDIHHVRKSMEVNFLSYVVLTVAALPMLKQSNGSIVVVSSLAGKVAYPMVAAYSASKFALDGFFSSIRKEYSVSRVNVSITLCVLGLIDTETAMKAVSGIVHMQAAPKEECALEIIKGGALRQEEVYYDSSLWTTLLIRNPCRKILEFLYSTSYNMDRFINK

[5] = molecular target: T3, 11-beta-hydroxysteroid dehydrogenase 1; assay: Inhibition of human 11beta-HSD1 expressed in HEK293 cells assessed as conversion of [3H]cortisone into [3H]cortisol by scintillation proximity assay
Procedure, shortened: (§1)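 Full-length human or murine 11β-HSD1 cDNA was cloned into pcDNA3 and stably expressed in HEK-293 cells selected with 750 μg/mL G418. Microsomes from these cells were incubated with NADPH and [3H]cortisone. The [3H]cortisol formed was captured by a monoclonal antibody on protein A-coated SPA beads. Assays were run in duplicate and repeated twice; IC50 is given as the average. Glycyrrhizinic acid served as positive control.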
Target sequence in this assay (P28845 whole entry): as the sequence (P28845 whole entry, looked up) above

[6] = molecular target: 11-beta-hydroxysteroid dehydrogenase 1 (Mus musculus, UniProt P50172); assay: Inhibition of mouse 11beta-HSD1 expressed in HEK293 cells assessed as conversion of [3H]cortisone into [3H]cortisol by scintillation proximity assay; procedure, shortened: as §1
[7] = molecular target: T4, 11-beta-hydroxysteroid dehydrogenase type 2 (Homo sapiens, UniProt P80365); assay: Inhibition of human 11beta-HSD2 expressed in HEK293 cells assessed as conversion of [3H]cortisone into [3H]cortisol by scintillation proximity assay
T4 sequence (P80365 whole entry): T1 sequence (whole entry)

[8] = molecular target: T5, 11-beta-hydroxysteroid dehydrogenase type 2 (Mus musculus, UniProt P51661); assay: Inhibition of mouse 11beta-HSD2 expressed in HEK293 cells assessed as conversion of [3H]cortisone into [3H]cortisol by scintillation proximity assay
T5 sequence (P51661 whole entry): T2 sequence (whole entry)

Chain of 11-beta-hydroxysteroid dehydrogenase 1 (Mus musculus) (P50172 whole entry, looked up): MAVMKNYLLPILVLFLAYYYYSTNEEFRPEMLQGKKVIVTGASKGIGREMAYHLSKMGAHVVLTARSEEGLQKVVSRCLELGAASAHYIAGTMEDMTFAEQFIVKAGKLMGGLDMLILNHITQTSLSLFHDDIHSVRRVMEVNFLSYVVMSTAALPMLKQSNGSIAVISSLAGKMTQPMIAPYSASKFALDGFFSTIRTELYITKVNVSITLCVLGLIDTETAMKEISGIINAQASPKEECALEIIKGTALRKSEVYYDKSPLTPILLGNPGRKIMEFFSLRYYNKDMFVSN
Chain of 11-beta-hydroxysteroid dehydrogenase 1 (Mus musculus, UniProt P50172) (P50172 whole entry): as the sequence (P50172 whole entry, looked up) above

Structure (SMILES)	inhibition [1] [%]	inhibition [2] [%]	inhibition [3] [%]	inhibition [4] [%]	IC50 [5] [nM]	IC50 [6] [nM]	IC50 [7] [nM]	IC50 [8] [nM]
C[C@H](CC[C@H](O)C(C)(C)O)[C@H]1[C@@H](O)C[C@]23C(=O)O[C@@]4(CC[C@]12C)C[C@@H]1CCC(=O)C(C)(C)[C@@H]1CC[C@H]43	< 50	< 50	< 50	< 50	–	–	–	–
CC(=O)O[C@H]1CC[C@@H]2[C@](C)(CC[C@H]3[C@@]2(C)CC[C@@]2(C(=O)O)[C@@H]4CC(C)(C)CC[C@]4(C)CC[C@]32C)[C@H]1C	< 50	< 50	< 50	< 50	–	–	–	–
CC1(C)[C@@H](O[C@H]2O[C@H](C(=O)O)[C@@H](O)[C@H](O)[C@H]2O[C@@H]2O[C@H](C(=O)O)[C@@H](O)[C@H](O)[C@H]2O)CC[C@]2(C)[C@H]3C(=O)C=C4[C@@H]5C[C@@](C)(C(=O)O)CC[C@]5(C)CC[C@@]4(C)[C@]3(C)CC[C@@H]12 [GLYCYRRHIZIN]	–	–	–	–	6	3	–	–
C[C@H](CC[C@@H](O)C(C)(C)O)[C@H]1CC[C@@]2(C(=O)O)[C@@H]3CC[C@H]4C(C)(C)[C@@H](O)CC[C@@]45C[C@@]35CC[C@]12C (relative stereo) [CALONCOBIC ACID B]	–	–	–	–	72	13	400	> 100000
C[C@@H]1CC[C@@H](C(C)(C)O)OC(=O)[C@@]23C[C@@H](O)[C@H]1[C@@]2(C)CC[C@@]12C[C@@]14CCC(=O)C(C)(C)[C@@H]4CC[C@H]23	< 50	< 50	< 50	< 50	–	–	–	–
C=C(C)[C@@H](O)CC[C@@H](C)[C@H]1CC[C@@]2(C(=O)O)[C@@H]3CC[C@H]4C(C)(C)C(=O)CC[C@@]45C[C@@]35CC[C@]12C (relative stereo) [CALONCOBIC ACID A]	–	–	–	–	105	132	> 100000	> 100000
C=C1C[C@@H]2[C@@](C)(CC[C@]3(C)[C@H]4CC[C@@]5(C)[C@@H](CC[C@H](O)[C@@H]5C)[C@]4(C)CC[C@@]23C(=O)O)C[C@@H]1O	< 50	< 50	< 50	< 50	–	–	–	–
C=C1C[C@@H]2[C@@]3(C)CC[C@]4(C)[C@H]5CC[C@@]6(C)[C@@H](CC[C@H](O)[C@@H]6C)[C@]5(C)CC[C@@]24C(=O)O[C@H]3[C@H]1O (relative stereo)	< 50	< 50	< 50	< 50	–	–	–	–

Reference: ChEMBL document CHEMBL2034975, “Cycloartane and friedelane triterpenoids from the leaves of Caloncoba glauca and their evaluation for inhibition of 11β-hydroxysteroid dehydrogenases” (J Nat Prod, 2012)
